The text below walks through data of ChEMBL document CHEMBL2417369, “Synthesis and evaluation of heteroaryl substituted diazaspirocycles as scaffolds to probe the ATP-binding site of protein kinases” (Bioorg Med Chem, 2013).

Assay [1] concerns the target Insulin-like growth factor 1 receptor (Homo sapiens) (UniProt P08069). Nature of the assay: Inhibition of IGF1R (unknown origin) at 30 uM by microfluidic mobility shift assay relative to control. In outline: (§1)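 Single-point screen at 30 µM test compound across a 24-kinase panel in a microfluidic assay format. ATP was set near each enzyme's Km,[ATP]. […] The pan-AGC inhibitor H-89 served as an internal control on every assay plate.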

Assay [2] has as its target Protein kinase C theta type (Homo sapiens) (UniProt Q04759). The assay can be described thus: Inhibition of PKCtheta (unknown origin) at 30 uM by microfluidic mobility shift assay relative to control. In outline:
(§2)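 Single-point screen against a 24-kinase panel in a commercial microfluidic assay format. Compounds were tested at 30 µM, with ATP at approximately the Km,[ATP] of each enzyme. H-89 was included on each assay plate as an internal control.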

In assay [3] the target is Fibroblast growth factor receptor 1 (Homo sapiens) (UniProt P11362). The assay can be described thus: Inhibition of FGFR1 (unknown origin) at 30 uM by microfluidic mobility shift assay relative to control. An outline of the steps:
as §1

Assay [4] addresses Protein kinase C delta type (Homo sapiens) (UniProt Q05655). Nature of the assay: Inhibition of PKCdelta (unknown origin) at 30 uM by microfluidic mobility shift assay relative to control. An outline of the steps: as §1
The target in assay [5] is Protein kinase C beta type (Homo sapiens) (UniProt P05771). The assay can be described thus: Inhibition of PKCbeta-1 (unknown origin) at 30 uM by microfluidic mobility shift assay relative to control. In outline:
as §1

Assay [6] concerns T1, Receptor-type tyrosine-protein kinase FLT3 (Homo sapiens), P36888 [D835Y].
T1 sequence (whole entry): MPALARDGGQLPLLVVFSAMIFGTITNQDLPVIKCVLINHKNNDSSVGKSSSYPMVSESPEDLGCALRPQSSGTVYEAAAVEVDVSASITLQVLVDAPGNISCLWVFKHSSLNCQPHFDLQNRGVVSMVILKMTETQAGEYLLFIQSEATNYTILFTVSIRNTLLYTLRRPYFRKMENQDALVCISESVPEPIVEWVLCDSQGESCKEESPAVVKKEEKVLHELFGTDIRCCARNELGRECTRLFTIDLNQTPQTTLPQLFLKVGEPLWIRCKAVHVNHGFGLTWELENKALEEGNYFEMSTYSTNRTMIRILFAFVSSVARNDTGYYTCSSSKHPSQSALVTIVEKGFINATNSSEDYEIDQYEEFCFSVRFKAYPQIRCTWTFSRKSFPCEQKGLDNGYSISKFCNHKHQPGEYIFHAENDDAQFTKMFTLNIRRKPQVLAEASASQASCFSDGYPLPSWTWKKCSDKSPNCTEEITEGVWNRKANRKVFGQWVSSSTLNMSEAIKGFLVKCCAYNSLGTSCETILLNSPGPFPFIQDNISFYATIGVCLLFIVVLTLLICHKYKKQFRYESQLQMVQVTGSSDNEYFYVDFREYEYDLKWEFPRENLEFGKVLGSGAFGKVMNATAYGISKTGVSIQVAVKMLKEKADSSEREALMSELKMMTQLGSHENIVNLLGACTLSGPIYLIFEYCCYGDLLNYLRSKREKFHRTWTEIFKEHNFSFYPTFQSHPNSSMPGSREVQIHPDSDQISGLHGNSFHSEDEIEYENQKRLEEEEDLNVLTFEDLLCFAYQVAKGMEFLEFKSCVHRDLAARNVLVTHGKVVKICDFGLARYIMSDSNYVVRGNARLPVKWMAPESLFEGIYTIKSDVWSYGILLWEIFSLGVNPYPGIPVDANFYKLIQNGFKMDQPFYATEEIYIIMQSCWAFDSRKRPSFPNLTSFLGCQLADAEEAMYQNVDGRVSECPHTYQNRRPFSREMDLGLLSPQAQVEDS
Nature of the assay: Inhibition of FLT3 D835Y mutant (unknown origin) at 30 uM by microfluidic mobility shift assay relative to control. An outline of the steps:
as §1

For assay [7], the target named is Serine/threonine-protein kinase pim-1 (Homo sapiens) (UniProt P11309). Nature of the assay: Inhibition of PIM1 (unknown origin) at 30 uM by microfluidic mobility shift assay relative to control. In outline: as §1
The species named for assay [8] is Homo sapiens. The assay can be described thus: Inhibition of PKGbeta (unknown origin) at 30 uM by microfluidic mobility shift assay relative to control. An outline of the steps: as §2
The species named for assay [9] is Homo sapiens. The assay can be described thus: Inhibition of PKGalpha (unknown origin) at 30 uM by microfluidic mobility shift assay relative to control. An outline of the steps:
as §2

For assay [10], the target named is T2, Testis-specific serine/threonine-protein kinase 1 (Homo sapiens) (UniProt Q9BXA7).
T2 sequence (whole entry): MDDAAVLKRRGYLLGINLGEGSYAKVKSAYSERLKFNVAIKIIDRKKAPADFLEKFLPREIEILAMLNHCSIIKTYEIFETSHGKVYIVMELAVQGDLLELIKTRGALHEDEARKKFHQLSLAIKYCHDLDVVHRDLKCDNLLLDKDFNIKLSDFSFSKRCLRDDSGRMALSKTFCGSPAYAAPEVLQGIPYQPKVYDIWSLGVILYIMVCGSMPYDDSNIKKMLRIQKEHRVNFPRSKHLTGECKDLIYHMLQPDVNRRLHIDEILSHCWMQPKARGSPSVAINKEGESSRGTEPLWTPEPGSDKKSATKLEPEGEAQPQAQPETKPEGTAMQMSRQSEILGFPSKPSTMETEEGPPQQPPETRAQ
Nature of the assay: Inhibition of TSSK1 (unknown origin) at 30 uM by microfluidic mobility shift assay relative to control. An outline of the steps: as §2

The target of assay [11] is Tyrosine-protein kinase SYK (Homo sapiens) (UniProt P43405). The assay can be described thus: Inhibition of SYK (unknown origin) at 30 uM by microfluidic mobility shift assay relative to control. In outline:
as §2

Assay [12] concerns the target Ribosomal protein S6 kinase alpha-4 (Homo sapiens) (UniProt O75676). The assay can be described thus: Inhibition of MSK2 (unknown origin) at 30 uM by microfluidic mobility shift assay relative to control. An outline of the steps: as §1
Assay [13] has as its target T3, Testis-specific serine/threonine-protein kinase 2 (Homo sapiens) (UniProt Q96PF2).
T3 sequence (whole entry): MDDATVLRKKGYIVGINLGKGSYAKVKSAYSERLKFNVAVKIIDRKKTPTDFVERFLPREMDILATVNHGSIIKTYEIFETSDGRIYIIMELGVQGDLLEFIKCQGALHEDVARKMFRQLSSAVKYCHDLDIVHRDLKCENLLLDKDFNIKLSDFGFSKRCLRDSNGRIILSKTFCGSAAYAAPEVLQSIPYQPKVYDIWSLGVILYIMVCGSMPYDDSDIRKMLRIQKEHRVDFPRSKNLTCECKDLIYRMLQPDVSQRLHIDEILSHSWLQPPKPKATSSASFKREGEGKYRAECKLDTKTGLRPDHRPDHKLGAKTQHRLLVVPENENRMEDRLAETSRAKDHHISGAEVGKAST
The assay can be described thus: Inhibition of TSSK2 (unknown origin) at 30 uM by microfluidic mobility shift assay relative to control. An outline of the steps:
as §2

In assay [14] the target is Fibroblast growth factor receptor 4 (Homo sapiens) (UniProt P22455). Nature of the assay: Inhibition of FGFR4 (unknown origin) at 30 uM by microfluidic mobility shift assay relative to control. In outline: as §1
In assay [15] the target is Protein kinase C eta type (Homo sapiens) (UniProt P24723). Nature of the assay: Inhibition of PKCeta (unknown origin) at 30 uM by microfluidic mobility shift assay relative to control. An outline of the steps: as §2

Broadly, the inhibition is the change of the read-out against control, counted positive when it falls.

Insulin-like growth factor 1 receptor (Homo sapiens), sequence (P08069 31-736 limits assumed): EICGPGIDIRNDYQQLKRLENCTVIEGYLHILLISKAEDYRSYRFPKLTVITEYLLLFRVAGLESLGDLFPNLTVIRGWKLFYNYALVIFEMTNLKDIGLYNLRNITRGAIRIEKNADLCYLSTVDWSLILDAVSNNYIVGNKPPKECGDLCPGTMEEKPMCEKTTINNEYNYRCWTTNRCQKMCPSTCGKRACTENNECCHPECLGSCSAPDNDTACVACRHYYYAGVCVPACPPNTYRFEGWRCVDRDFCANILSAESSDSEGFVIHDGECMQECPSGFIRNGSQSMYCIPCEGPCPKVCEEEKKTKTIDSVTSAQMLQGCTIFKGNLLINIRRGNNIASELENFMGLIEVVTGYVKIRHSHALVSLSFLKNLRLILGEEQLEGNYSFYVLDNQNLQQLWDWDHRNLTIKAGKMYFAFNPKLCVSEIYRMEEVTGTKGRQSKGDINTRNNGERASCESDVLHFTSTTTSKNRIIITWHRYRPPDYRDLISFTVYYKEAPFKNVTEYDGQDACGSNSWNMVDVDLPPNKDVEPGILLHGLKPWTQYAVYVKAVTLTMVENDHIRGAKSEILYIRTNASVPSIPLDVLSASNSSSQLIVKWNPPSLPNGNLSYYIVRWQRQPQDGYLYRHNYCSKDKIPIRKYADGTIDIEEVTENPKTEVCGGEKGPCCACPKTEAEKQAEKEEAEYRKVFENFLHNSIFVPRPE
Insulin-like growth factor 1 receptor (Homo sapiens), sequence (P08069 741-1367 limits assumed): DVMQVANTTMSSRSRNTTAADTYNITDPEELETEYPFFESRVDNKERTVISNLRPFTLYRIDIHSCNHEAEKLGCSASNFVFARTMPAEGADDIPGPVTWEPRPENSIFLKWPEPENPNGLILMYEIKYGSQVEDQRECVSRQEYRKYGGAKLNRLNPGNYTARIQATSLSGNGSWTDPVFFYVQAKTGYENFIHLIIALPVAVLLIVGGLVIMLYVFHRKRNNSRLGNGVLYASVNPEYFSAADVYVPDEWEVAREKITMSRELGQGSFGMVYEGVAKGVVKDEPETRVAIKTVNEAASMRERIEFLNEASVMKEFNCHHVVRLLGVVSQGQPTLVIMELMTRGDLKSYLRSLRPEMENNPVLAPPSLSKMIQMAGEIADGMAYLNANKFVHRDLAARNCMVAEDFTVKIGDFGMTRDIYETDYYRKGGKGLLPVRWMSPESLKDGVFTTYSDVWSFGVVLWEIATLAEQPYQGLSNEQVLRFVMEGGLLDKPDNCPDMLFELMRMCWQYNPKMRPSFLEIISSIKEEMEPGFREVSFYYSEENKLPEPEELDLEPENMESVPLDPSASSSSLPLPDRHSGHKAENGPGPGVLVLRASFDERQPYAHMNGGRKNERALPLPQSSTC
Protein kinase C beta type (Homo sapiens), sequence (P05771 2-671 limits assumed): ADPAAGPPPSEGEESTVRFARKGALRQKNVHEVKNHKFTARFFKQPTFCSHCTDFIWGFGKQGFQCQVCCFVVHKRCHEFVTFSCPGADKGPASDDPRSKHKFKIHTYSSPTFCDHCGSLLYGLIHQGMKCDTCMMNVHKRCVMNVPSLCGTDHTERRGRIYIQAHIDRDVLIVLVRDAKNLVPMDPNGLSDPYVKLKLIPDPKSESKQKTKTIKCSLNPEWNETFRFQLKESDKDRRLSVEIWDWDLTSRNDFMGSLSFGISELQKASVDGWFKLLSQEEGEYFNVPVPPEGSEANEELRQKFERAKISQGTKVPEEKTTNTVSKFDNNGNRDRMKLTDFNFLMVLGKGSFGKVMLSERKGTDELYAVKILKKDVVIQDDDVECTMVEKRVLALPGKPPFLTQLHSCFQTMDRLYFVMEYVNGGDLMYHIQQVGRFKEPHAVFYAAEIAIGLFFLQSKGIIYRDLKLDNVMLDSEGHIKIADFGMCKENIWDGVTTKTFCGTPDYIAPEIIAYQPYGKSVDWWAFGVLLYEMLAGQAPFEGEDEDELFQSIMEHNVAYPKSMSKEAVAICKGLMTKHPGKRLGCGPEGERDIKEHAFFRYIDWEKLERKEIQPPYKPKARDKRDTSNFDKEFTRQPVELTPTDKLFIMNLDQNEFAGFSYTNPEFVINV
Serine/threonine-protein kinase pim-1 (Homo sapiens), sequence (P11309 whole entry, looked up): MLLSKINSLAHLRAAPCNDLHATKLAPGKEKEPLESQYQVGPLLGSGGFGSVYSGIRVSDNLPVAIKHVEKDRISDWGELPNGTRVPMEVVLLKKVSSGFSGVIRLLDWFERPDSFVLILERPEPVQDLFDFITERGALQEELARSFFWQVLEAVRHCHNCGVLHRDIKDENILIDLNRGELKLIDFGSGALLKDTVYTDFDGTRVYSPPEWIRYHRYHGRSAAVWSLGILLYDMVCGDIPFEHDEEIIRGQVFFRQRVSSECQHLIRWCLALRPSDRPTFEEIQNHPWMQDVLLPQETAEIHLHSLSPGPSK
Protein kinase C eta type (Homo sapiens), sequence (P24723 whole entry): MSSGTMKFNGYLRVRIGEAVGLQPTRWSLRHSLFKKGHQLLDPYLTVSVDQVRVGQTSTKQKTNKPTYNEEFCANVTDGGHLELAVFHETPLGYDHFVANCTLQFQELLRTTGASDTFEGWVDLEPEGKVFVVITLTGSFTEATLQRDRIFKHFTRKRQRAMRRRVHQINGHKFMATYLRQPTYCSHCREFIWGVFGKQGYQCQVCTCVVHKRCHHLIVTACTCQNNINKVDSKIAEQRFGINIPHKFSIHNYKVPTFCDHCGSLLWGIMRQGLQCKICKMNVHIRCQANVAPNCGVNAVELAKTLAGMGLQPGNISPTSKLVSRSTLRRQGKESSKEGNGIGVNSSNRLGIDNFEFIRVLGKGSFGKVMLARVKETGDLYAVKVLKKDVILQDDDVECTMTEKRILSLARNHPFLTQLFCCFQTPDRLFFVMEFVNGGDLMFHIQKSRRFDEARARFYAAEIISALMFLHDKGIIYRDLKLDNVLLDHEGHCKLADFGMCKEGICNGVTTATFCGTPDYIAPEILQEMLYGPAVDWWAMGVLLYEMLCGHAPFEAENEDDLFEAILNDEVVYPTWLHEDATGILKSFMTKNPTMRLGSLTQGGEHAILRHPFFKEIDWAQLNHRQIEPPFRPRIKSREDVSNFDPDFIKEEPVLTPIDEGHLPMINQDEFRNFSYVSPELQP
Protein kinase C theta type (Homo sapiens), sequence (Q04759 whole entry, looked up): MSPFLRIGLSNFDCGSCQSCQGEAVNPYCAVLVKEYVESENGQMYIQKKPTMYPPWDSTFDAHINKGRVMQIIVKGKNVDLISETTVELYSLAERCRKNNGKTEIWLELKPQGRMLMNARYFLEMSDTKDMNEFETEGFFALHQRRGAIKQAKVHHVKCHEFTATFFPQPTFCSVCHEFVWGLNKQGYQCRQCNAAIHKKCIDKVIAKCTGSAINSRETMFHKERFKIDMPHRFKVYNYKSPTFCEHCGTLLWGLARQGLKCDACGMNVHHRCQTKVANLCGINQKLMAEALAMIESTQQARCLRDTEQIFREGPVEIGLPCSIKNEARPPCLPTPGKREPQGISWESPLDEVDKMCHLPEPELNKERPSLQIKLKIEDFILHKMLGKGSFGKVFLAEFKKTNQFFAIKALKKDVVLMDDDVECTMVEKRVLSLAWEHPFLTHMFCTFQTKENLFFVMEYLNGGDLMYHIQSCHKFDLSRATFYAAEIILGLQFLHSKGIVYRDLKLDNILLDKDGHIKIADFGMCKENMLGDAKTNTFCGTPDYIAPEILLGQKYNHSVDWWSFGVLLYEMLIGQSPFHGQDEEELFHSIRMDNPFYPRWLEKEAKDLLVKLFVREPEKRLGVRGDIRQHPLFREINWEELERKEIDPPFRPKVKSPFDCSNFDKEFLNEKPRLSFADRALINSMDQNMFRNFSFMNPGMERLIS
Fibroblast growth factor receptor 1 (Homo sapiens), sequence (P11362 22-822 limits assumed): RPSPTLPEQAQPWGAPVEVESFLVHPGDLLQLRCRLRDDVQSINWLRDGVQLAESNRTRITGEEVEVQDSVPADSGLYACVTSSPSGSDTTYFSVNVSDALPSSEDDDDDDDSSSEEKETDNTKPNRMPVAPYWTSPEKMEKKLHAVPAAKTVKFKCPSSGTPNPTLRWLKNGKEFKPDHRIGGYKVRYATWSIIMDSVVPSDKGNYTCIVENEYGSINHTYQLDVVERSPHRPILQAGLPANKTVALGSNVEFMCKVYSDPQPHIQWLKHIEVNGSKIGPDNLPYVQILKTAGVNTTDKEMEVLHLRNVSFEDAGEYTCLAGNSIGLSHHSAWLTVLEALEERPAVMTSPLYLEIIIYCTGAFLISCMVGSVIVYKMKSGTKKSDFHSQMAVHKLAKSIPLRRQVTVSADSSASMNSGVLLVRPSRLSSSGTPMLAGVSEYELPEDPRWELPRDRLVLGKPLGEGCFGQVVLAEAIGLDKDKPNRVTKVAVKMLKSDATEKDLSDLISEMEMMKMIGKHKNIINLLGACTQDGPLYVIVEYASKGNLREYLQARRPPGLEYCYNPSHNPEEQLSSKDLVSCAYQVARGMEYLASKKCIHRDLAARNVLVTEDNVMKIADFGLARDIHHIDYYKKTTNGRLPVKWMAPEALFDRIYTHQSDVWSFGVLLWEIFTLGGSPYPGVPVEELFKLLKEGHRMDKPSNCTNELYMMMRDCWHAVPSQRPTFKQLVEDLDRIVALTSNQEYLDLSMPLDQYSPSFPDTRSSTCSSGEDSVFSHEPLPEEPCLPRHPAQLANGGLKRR

`c1ccc(C2CCNC3(CCN(c4ncnc5[nH]cnc45)CC3)C2)cc1` (racemic): the inhibition in assay [1] worked out at 5%; in assay [2] it was 77%; in assay [3], 27%; in [4], 79%; in assay [5], 65%; in assay [6] it was 45%. For the same molecule, the inhibition in assay [7] was found to be 7%; in [8], 99%; in assay [9] it was 99%; in assay [10] it was 99%; in assay [11], 24%; in assay [12], 94%. Further, the figures for the inhibition in assay [13], in assay [14] and in assay [15] were 25%, 4% and 61%, respectively.
With `c1ccc(CC2CCC3(CCN(c4ncnc5[nH]cnc45)CC3)NC2)cc1` (racemic), the inhibition was determined as 5% in assay [1]; 17% in assay [2]; 42% in assay [3]; 27% in assay [4]; 38% in [5]; 56% in assay [6]. Besides, the inhibition was found to be 11% in assay [7]; 86% in [8]; 86% in [9]; 65% in assay [10]; 0% in [11]; 52% in assay [12]. The inhibition is 7% in assay [13], 7% in assay [14] and 35% in [15].
On to `c1ccc(CC2CCNC3(CCN(c4ncnc5[nH]cnc45)CC3)C2)cc1` (racemic), for which the inhibition in [1] is 5%; in [2] it was 75%; in assay [3], 44%; in [4], 75%; in [5], 76%; in [6] it was 22%. Also, the inhibition in assay [7] is 8%; in assay [8] it was 98%; in assay [9], 99%; in assay [10] it was 97%; in [11], 8%; in assay [12], 100%. Besides, the inhibition in [13] was 32%; in [14] it was 0%; in assay [15], 71%.
